# Reference: PubChem BioAssay
# Calls of active or inactive are those of the source. Cut-off read from the data, not from the text of the source, unless noted: active = inhibition above about 31%; inactive = the rest.
# Key:
# [1] = HUVEC growth inhibition – cell-based, human, primary screen (AID 575;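 active = viability at or below 30% in both replicate assays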;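 note: 100% = median of untreated cell wells with 0.1% DMSO on each plate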); conditions: HUVEC proliferation, CellTiter-Glo luminescence, 72 h; at 10 µM; stronger effect = lower value
# Summary of the method: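 Test system: HUVEC primary cells. Quantity: 1250 endothelial cells in each well. Dosing: single-point 10 µM, DMSO 0.1% final. Incubation: 72 h treatment at 37 °C. Measured by: CTG luminescence. Control set: DMSO cell controls and MePR drug controls. Plate: collagen-coated 384-well format.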
# [2] = H69AR cell proliferation blockers – human, duplicate replicates, primary screen (AID 580;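 active = viability at or under a set limit in both replicates, limit being median viability minus 3 SD, cut at about 48% in these data, passing the limit was not always enough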;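 note: 100% = mean luminescence of untreated wells and 0% = no signal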); conditions: H69AR lung tumor cells viability, ATP luminescence, 72 h; at 10 µM; stronger effect = lower value
# [3] = MRP1 drug-resistance reversers in H69AR cells – cell-based, doxorubicin co-treatment, pilot screen (AID 601;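 active = viability loss from added drug above about 55%, and viability with drug at most 40%, in both replicates, limit read from the data, passing the limit was not always enough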); conditions: CellTiter-Glo, 72 h, at 10 µM; for differential viability (reversal): stronger effect = higher value
# [4] = yeast transport mutant growth inhibition pilot in 384-well plates, post-Golgi transport modulator project (AID 636); conditions: absorbance 615 nm, about 18 h, stronger effect = higher value
# [5] = growth suppression of yeast trafficking mutant, preliminary HTS, modulators of trafficking downstream of Golgi apparatus project, 1536-format plate, OD 615 nm (AID 637; in the data active = inhibition above about 30%); conditions: yeast transport mutant growth, absorbance 615 nm, 18 h; stronger effect = higher value
# [6] = H69AR cells + 2 uM doxorubicin, measured here: viability with 2 uM doxorubicin, stronger effect = lower value
# [7] = H69AR cells, compound alone cytotoxicity
Compound,viability [1],viability [2],differential viability (reversal) ([3]; H69AR cells + 2 uM doxorubicin),"viability [3, 6]","viability [3, 7]",inhibition [4],inhibition [5]
COc1ccc(C(=O)Nc2ccc(S(=O)(=O)Nc3nccnc3OC)cc2)cc1OC,97.4% (inactive),99.6% (inactive),11% (inactive),88.6%,99.6%,1.69% (inactive),4.6% (inactive)
C/C(Cl)=C\Cn1c(Nc2ccc(C)cc2)nc2c1c(=O)n(C)c(=O)n2C,77.5% (inactive),72.1% (inactive),-11.2% (inactive),83.2%,72.1%,-1.04% (inactive),1.75% (inactive)
CCOC(=O)c1ccc(NC(=O)Nc2ccn(C)n2)cc1,101% (inactive),91.2% (inactive),4.49% (inactive),86.7%,91.2%,-6.27% (inactive),1.75% (inactive)
CCOc1ccc(OCC)c(NC(=O)C2CCN(c3ncccn3)CC2)c1,105% (inactive),86.1% (inactive),-12.5% (inactive),98.5%,86.1%,-3.47% (inactive),-2.06% (inactive)
O=C(NCc1ccc(F)cc1)c1cc(-c2ccco2)on1,93.4% (inactive),92.5% (inactive),-8.09% (inactive),101%,92.5%,-2.89% (inactive),-5.56% (inactive)
CC1(C)CC(=O)C2=C(C1)N(Cc1ccco1)C(=O)C2(NC(=O)C1CCCCC1)C(F)(F)F (configuration not stated),88% (inactive),92.1% (inactive),10.7% (inactive),81.3%,92.1%,-4.47% (inactive),5.56% (inactive)
CC(C)c1ccc(-c2nc(N3CCOCC3)[nH]c(=O)c2C#N)cc1,79.3% (inactive),98% (inactive),1.58% (inactive),96.4%,98%,-6.4% (inactive),3.33% (inactive)
COc1ccc(N2CCN(C(=O)CSc3ncnc4c3cnn4-c3ccccc3C)CC2)cc1,55.5% (inactive),68.6% (inactive),-7.28% (inactive),75.8%,68.6%,0.53% (inactive),16% (inactive)
O=C(c1ncn[nH]1)N1CCN(c2nc(-c3ccccc3)cs2)CC1,104% (inactive),94.5% (inactive),3.58% (inactive),90.9%,94.5%,-1.73% (inactive),9.68% (inactive)
COC(=O)c1cc(Br)ccc1-c1ccc(/C=N/n2nnnc2N)o1,58.1% (inactive),80.6% (inactive),14% (inactive),66.7%,80.6%,-2.47% (inactive),6.51% (inactive)
Cc1c(C(=O)NCc2ccccn2)oc2ccccc12,99.6% (inactive),106% (inactive),25.7% (inactive),80.5%,106%,-0.92% (inactive),17.9% (inactive)
CC(C)Cn1cc(C(=O)NCC2CCCO2)c2c3ccccc3n(C)c2c1=O (configuration not stated),104% (inactive),89.5% (inactive),1.72% (inactive),87.8%,89.5%,-2.08% (inactive),1.59% (inactive)
CCOc1ccc(OCc2cccc(C(=O)N3CCCC3)c2)cc1,110% (inactive),92.9% (inactive),6.89% (inactive),86%,92.9%,-4.13% (inactive),-3.49% (inactive)
CC1=C(C(N)=O)C(c2ccc(Cl)cc2Cl)n2ncnc2N1 (configuration not stated),91.8% (inactive),101% (inactive),16.7% (inactive),84.7%,101%,0% (inactive),6.19% (inactive)
Cc1cc(=O)[nH]c2c1cnn2Cc1ccccc1,116% (inactive),98.9% (inactive),5.01% (inactive),93.9%,98.9%,-1.97% (inactive),-3.33% (inactive)
COC(=O)c1ccc(CSc2nc3ccccc3c(=O)n2Cc2ccco2)o1,81.2% (inactive),84.4% (inactive),-7.85% (inactive),92.3%,84.4%,-4.94% (inactive),-1.11% (inactive)
O=C(CNC(=O)c1cccs1)NCCN1CCN(c2ccccc2F)CC1,101% (inactive),89.3% (inactive),12.1% (inactive),77.2%,89.3%,-3.95% (inactive),2.54% (inactive)
CCOc1ccccc1-n1c(SCC(=O)NC(C)CC)nnc1-c1ccoc1C (configuration not stated),82.5% (inactive),88.7% (inactive),9.12% (inactive),79.6%,88.7%,-6% (inactive),-1.75% (inactive)
COC(=O)c1c(C(=O)OC)n(CCCN)c2ccc(C)cc12,89.1% (inactive),89.7% (inactive),4.39% (inactive),85.3%,89.7%,-0.52% (inactive),-1.11% (inactive)
COc1ccc(N2CCN(c3oc(COc4ccccc4)nc3C#N)CC2)cc1,84.1% (inactive),101% (inactive),-2.02% (inactive),103%,101%,-5.19% (inactive),0.95% (inactive)
CCOC(=O)Cc1csc(NC(=O)CSc2nnc(C)n2C)n1,108% (inactive),95.2% (inactive),5.79% (inactive),89.4%,95.2%,6.27% (inactive),-5.4% (inactive)
